# Columns and labels:
# [1] = molecular target: T1, Protein deacetylase HDAC6 (Homo sapiens) (UniProt Q9UBN7); experiment: Inhibition of HDAC6 in human HeLa-S3 cell lysates assessed as remaining activity at […] preincubated for 15 mins followed by HDAC-Glo substrate addition measured after 30 to 40 mins by […] relative to control
# T1 sequence (whole entry): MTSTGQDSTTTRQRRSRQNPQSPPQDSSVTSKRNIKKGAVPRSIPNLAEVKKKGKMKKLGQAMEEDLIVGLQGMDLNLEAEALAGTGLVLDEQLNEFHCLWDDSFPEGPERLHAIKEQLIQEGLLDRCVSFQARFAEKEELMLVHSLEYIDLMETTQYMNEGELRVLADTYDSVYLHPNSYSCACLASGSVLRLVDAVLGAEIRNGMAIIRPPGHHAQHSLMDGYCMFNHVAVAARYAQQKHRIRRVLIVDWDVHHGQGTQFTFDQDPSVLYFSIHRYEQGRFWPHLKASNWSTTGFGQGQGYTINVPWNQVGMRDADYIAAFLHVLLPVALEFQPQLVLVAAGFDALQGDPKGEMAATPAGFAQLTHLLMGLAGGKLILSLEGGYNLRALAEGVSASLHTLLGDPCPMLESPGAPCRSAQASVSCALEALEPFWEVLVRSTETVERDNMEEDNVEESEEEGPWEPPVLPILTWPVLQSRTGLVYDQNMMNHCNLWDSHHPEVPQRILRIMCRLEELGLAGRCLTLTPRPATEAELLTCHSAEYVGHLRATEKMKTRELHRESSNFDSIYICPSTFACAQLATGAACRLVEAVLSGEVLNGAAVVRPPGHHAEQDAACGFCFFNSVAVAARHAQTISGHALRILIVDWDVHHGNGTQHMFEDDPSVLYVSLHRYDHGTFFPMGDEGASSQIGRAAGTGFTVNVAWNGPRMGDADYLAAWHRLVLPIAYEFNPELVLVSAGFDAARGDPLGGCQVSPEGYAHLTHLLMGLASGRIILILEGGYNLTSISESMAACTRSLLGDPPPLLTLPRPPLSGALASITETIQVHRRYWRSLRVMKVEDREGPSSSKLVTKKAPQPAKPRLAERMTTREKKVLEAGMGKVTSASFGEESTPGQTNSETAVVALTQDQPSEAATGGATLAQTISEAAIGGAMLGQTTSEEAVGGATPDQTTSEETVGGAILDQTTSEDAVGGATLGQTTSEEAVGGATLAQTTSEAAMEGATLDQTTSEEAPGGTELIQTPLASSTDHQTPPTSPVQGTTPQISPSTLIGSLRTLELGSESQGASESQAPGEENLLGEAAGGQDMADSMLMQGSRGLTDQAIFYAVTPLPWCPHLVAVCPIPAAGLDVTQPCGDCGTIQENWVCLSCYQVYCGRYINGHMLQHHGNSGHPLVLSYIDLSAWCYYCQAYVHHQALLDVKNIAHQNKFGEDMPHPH
# [2] = molecular target: T2, Histone deacetylase 8 (Homo sapiens) (UniProt Q9BY41); experiment: Inhibition of human recombinant full-length C-terminal His-tagged HDAC8 expressed in baculovirus infected Sf9 insect cell assessed as remaining activity at 4 x 10^-7 M preincubated for 15 mins followed by HDAC-Glo substrate addition measured after 30 mins by fluorimetric method rel;ative to control
# T2 sequence (whole entry): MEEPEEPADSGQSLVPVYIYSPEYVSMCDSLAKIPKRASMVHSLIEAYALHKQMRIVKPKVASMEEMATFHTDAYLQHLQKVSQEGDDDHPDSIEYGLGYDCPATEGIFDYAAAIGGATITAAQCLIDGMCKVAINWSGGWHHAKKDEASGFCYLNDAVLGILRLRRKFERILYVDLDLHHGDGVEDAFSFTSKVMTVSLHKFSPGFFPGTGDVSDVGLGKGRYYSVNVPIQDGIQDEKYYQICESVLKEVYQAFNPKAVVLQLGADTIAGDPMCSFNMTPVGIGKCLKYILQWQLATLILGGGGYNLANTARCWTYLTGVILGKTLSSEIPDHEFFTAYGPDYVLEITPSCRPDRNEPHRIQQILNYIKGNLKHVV
# Summary of the method: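 Recombinant HDAC8 (75 ng) preincubated 15 min at RT with inhibitor in DMSO in HDAC-Glo buffer. HDAC-Glo reagent added and luminescence read 30 min later. Background taken from a reaction without enzyme; activity as % of DMSO control.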
# [3] = molecular target: T3, Histone deacetylase (Homo sapiens) (UniProt Q13547+O15379+Q9UBN7+Q92769+Q9UQL6+Q8WUI4+Q9BY41+Q96DB2+P56524+Q9UKV0+Q969S8); experiment: Inhibition of HDAC in human HeLa-S3 cell lysates assessed as residual activity at 2 x 10^-4 M preincubated for 15 mins followed by HDAC-Glo substrate addition measured after 35 mins by fluorimetric method relative to control; format: protein assay
# Summary of the method: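 Lysate (1 μg total protein) in HDAC-Glo buffer was preincubated with inhibitor in DMSO for 15 min at room temperature. HDAC-Glo substrate/developer reagent was added and luminescence read after 35 min. Concentrations are final. Signal corrected for a no-lysate blank; % of DMSO control.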
# [4] = molecular target: T3, Histone deacetylase (Homo sapiens); experiment: Inhibition of HDAC in human HeLa-S3 cell lysates assessed as residual activity at 1 x 10^-4 M preincubated for 15 mins followed by HDAC-Glo substrate addition measured after 35 mins by […] relative to control; format: protein assay
# [5] = molecular target: T3, Histone deacetylase (Homo sapiens); experiment: Inhibition of HDAC in human HeLa-S3 cell lysates assessed as residual activity at 2.5 x 10^-5 M preincubated for 15 mins followed by HDAC-Glo substrate addition measured after 35 mins by […] relative to control; format: protein assay
# [6] = tested on: U-937; experiment: Cytotoxicity against human U937 cells assessed as decrease in cell viability after 44 hrs by MTT assay; format: functional, cell-based; conditions: Homo sapiens, U-937, 44 h
# [7] = tested on: U-937; experiment: Cytotoxicity against human U937 cells assessed as cell viability at 6.4 x 10^-5 M after 44 hrs by MTT assay relative to control; format: functional; conditions: U-937, 44 h, read-out: Activity
# [8] = tested on: U-937; experiment: Cytotoxicity against human U937 cells assessed as cell viability at 3.2 x 10^-5 M after 44 hrs by MTT assay relative to control; format: functional; conditions: U-937, 44 h, read-out: Activity
# [9] = tested on: U-937; experiment: Cytotoxicity against human U937 cells assessed as cell viability at 1.6 x 10^-5 M after 44 hrs by MTT assay relative to control; format: functional; conditions: U-937, 44 h, read-out: Activity
# [10] = tested on: U-937; experiment: Cytotoxicity against human U937 cells assessed as cell viability at 8 x 10^-6 M after 44 hrs by MTT assay relative to control; format: functional; conditions: U-937, 44 h, read-out: Activity
# [11] = tested on: U-937; experiment: Cytotoxicity against human U937 cells assessed as cell viability at 4 x 10^-6 M after 44 hrs by MTT assay relative to control; format: functional; conditions: U-937, 44 h, read-out: Activity
# [12] = tested on: U-937; experiment: Cytotoxicity against human U937 cells assessed as cell viability at 2 x 10^-6 M after 44 hrs by MTT assay relative to control; format: functional; conditions: U-937, 44 h, read-out: Activity
# [13] = tested on: Jurkat; experiment: Cytotoxicity against human Jurkat cells assessed as cell viability at 1 uM after 44 hrs by MTT assay relative to control; format: functional; conditions: read-out: Activity
# [14] = tested on: Jurkat; experiment: Cytotoxicity against human Jurkat cells assessed as cell viability at 10 uM after 44 hrs by MTT assay relative to control; format: functional; conditions: read-out: Activity
Activity [1] [%],Activity [2] [%],Activity [3] [%],Activity [4] [%],Activity [5] [%],Compound,EC50 [6] [µM],viability at 64 µM [7] [%],viability at 32 µM [8] [%],viability at 16 µM [9] [%],viability at 8 µM [10] [%],viability at 4 µM [11] [%],viability at 2 µM [12] [%],viability at 1 µM [13] [%],viability at 10 µM [14] [%]
18,25,,,,CCC(CCCC(=O)Nc1ccccc1)CCC(=O)NO (configuration not stated),,,,,,,,,
,,21,35,73,CCCCCCC(CCCC(=O)Nc1ccccc1)CCC(=O)NO (configuration not stated),16,24,28,37,102,108,106,69,39
,28,,,,O=C(CC[C@H](CCCC(=O)Nc1ccccc1)Cc1ccccc1)NO,,,,,,,,,
,,19,35,74,O=C(CCC(CCCC(=O)Nc1ccccc1)Cc1ccccc1)NO (racemic),28,26,49,69,80,74,80,89,97

# — ChEMBL document CHEMBL4251567 (Eur J Med Chem, 2018)
